# Tests used:
# [1] = tested on: MCF7; assay: Cytotoxicity against human MCF7 cells […] in aerobic condition assessed as survival at 100 uM by sulforhodamine assay; type: functional; conditions: read-out: Activity
# How it was run: (§1)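 Cells kept in RPMI with L-glutamine, penicillin/streptomycin, non-essential amino acids (1% each) and 10% FBS, 37 °C, 5% CO2, 48 h; compound added from 1 mM stock in 10% DMSO to final 100 µM, 24 h exposure. TCA fixation 1 h at 4 °C, sulforhodamine B staining, Tris pH 10.0, A540. Survival = (T/C)×100 versus solvent control; duplicates, two repetitions averaged.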
# [2] = tested on: TK-10; assay: Cytotoxicity against human TK10 cells in aerobic condition assessed as survival at 100 uM by sulforhodamine assay; type: functional; conditions: read-out: Activity; how it was run: as §1
# [3] = tested on: HT-29; assay: Cytotoxicity against human HT29 cells ATCC HTB38 in aerobic condition assessed as survival at 100 uM by sulforhodamine assay; type: functional; conditions: read-out: Activity; how it was run: as §1
# [4] = tested on: MCF7; assay: Growth inhibition of MCF7 cells by sulforhodamine assay; type: functional, cell-based; conditions: Homo sapiens
# How it was run: (§2)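 Cells grown in supplemented RPMI with 10% FBS at 37 °C, 5% CO2, 48 h, then exposed to increasing compound concentrations (1 mM stocks in 10% DMSO) for 24 h. Sulforhodamine B read-out after TCA fixation at A540. IC50 is the concentration halving absorbance relative to solvent control. Duplicates, at least two repetitions, means reported.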
# [5] = Growth inhibition of HK2 cells by sulforhodamine assay; type: cell-based; conditions: Homo sapiens, HK-2
# [6] = tested on: TK-10; assay: Growth inhibition of TK10 cells by sulforhodamine assay; type: functional, cell-based; conditions: Homo sapiens; how it was run: as §2
# [7] = tested on: HT-29; assay: Growth inhibition of HT29 cells by sulforhodamine assay; type: functional, cell-based; conditions: Homo sapiens; how it was run: as §2
compound,measurement,setting,value
COc1cc(/C=C/C(=O)c2ccccc2O)ccc1OCc1ccccc1,viability at 100 µM,[1],97%
same,viability at 100 µM,[2],90%
same,viability at 100 µM,[3],100%
O=C(/C=C/c1ccccc1Br)c1ccccc1O,viability at 100 µM,[1],100%
same,viability at 100 µM,[2],3%
same,viability at 100 µM,[3],0%
COc1ccc(C2CC(=O)c3ccccc3O2)cc1 (stereo not drawn),viability at 100 µM,[1],2%
same,viability at 100 µM,[2],36%
same,viability at 100 µM,[3],100%
O=C(/C=C/c1ccc(OCc2ccccc2)cc1)c1ccccc1O,viability at 100 µM,[1],56%
same,viability at 100 µM,[2],64%
same,viability at 100 µM,[3],59%
COc1ccc(OC)c(/C=C/C(=O)c2ccccc2O)c1,viability at 100 µM,[1],45%
same,viability at 100 µM,[2],56%
same,viability at 100 µM,[3],92%
CN(C)c1ccc(/C=C/C(=O)c2ccccc2O)cc1,viability at 100 µM,[1],87%
same,viability at 100 µM,[2],76%
same,viability at 100 µM,[3],65%
COc1ccc(/C=C/C(=O)c2c(O)cc(OC)cc2OC)cc1 [FLAVOKAWAIN A],viability at 100 µM,[1],60%
same,viability at 100 µM,[2],71%
O=C(/C=C/c1ccccc1Br)c1ccc(OCc2ccccc2)cc1O,viability at 100 µM,[1],74%
same,viability at 100 µM,[2],65%
same,viability at 100 µM,[3],80%
O=C(/C=C/c1ccc(Cl)cc1)c1ccccc1 [4-CHLORO CHALCONE],viability at 100 µM,[1],56%
same,viability at 100 µM,[2],2%
same,viability at 100 µM,[3],9%
COc1ccc(-c2cc(=O)c3ccccc3o2)cc1 [4'-METHOXYFLAVONE],viability at 100 µM,[1],100%
same,viability at 100 µM,[2],82%
same,viability at 100 µM,[3],100%
Nc1ccc(/C=C/C(=O)c2ccccc2O)cc1,viability at 100 µM,[1],43%
same,viability at 100 µM,[2],91%
same,viability at 100 µM,[3],98%
CC(=O)Nc1ccc(/C=C/C(=O)c2ccccc2O)cc1,viability at 100 µM,[1],79%
same,viability at 100 µM,[2],89%
same,viability at 100 µM,[3],87%
CC(=O)Nc1ccc(/C=C/C(=O)c2ccccc2)cc1,viability at 100 µM,[1],24%
same,viability at 100 µM,[2],5%
same,viability at 100 µM,[3],3%
O=C(/C=C/C=C/c1ccccc1)c1ccccc1O,viability at 100 µM,[1],84%
same,viability at 100 µM,[2],100%
O=C(/C=C/c1ccc(O)cc1)c1ccccc1O,viability at 100 µM,[1],3%
same,viability at 100 µM,[2],5%
same,viability at 100 µM,[3],9%
O=C(/C=C/c1ccccc1)c1ccccc1O [2'-HYDROXYCHALCONE],IC50,[4],78 µM
same,IC50,[5],24.4 µM
same,viability at 100 µM,[1],3%
same,viability at 100 µM,[2],0%
same,IC50,[6],79 µM
same,viability at 100 µM,[3],14%
same,IC50,[7],85 µM
O=C(CCc1ccc(OCc2ccccc2)cc1)c1ccccc1O,viability at 100 µM,[1],89%
same,viability at 100 µM,[2],95%
same,viability at 100 µM,[3],100%
CSc1ccc(/C=C/C(=O)c2ccccc2)cc1,viability at 100 µM,[1],47%
same,viability at 100 µM,[2],0%
same,viability at 100 µM,[3],46%
CSc1ccc(C(O)CC(=O)c2ccccc2O)cc1 (stereo not drawn),viability at 100 µM,[1],90%
same,viability at 100 µM,[2],100%
same,viability at 100 µM,[3],100%
O=C(/C=C/c1ccc(OCc2ccccc2)cc1)c1ccc(OCc2ccccc2)cc1O,viability at 100 µM,[1],100%
same,viability at 100 µM,[2],92%
same,viability at 100 µM,[3],100%
CSc1ccc(/C=C/C(=O)c2ccccc2O)cc1,viability at 100 µM,[1],75%
same,viability at 100 µM,[2],91%
same,viability at 100 µM,[3],76%
COc1ccc(/C=C/C(=O)c2ccccc2O)cc1OCc1ccccc1,viability at 100 µM,[1],100%
same,viability at 100 µM,[2],100%
same,viability at 100 µM,[3],100%
CCCCCCOc1ccc(/C=C/C(=O)c2ccccc2O)cc1,viability at 100 µM,[1],76%
same,viability at 100 µM,[2],62%
same,viability at 100 µM,[3],97%
O=C(/C=C/c1ccc(OCc2ccccc2)c(I)c1)c1ccccc1O,viability at 100 µM,[1],81%
same,viability at 100 µM,[2],78%
same,viability at 100 µM,[3],100%
O=C1CC(c2ccccc2Br)Oc2ccccc21 (stereo not drawn),viability at 100 µM,[1],12%
same,viability at 100 µM,[2],54%
same,viability at 100 µM,[3],44%
O=C(/C=C/c1ccc([N+](=O)[O-])cc1)c1ccccc1O,viability at 100 µM,[1],43%
same,viability at 100 µM,[2],34%
same,viability at 100 µM,[3],94%
CCCCOc1ccc(/C=C/C(=O)c2ccc(OCCCC)cc2O)cc1,viability at 100 µM,[1],81%
same,viability at 100 µM,[2],79%
same,viability at 100 µM,[3],99%

# Source: ChEMBL document CHEMBL1147926, “Synthetic chalcones, flavanones, and flavones as antitumoral agents: biological evaluation and structure-activity relationships” (Bioorg Med Chem, 2007)
